The values below come from ChEMBL document CHEMBL3085773, “A general method for making peptide therapeutics resistant to serine protease degradation: application to dipeptidyl peptidase IV substrates” (J Med Chem, 2013).

Molecules are shown by their SMILES. Peptide text beside a SMILES is read from it.

The half-life is the time in which the quantity being followed falls by half. As usually defined, the Ki is a dissociation constant, usually derived from enzyme kinetics or from competition with a known ligand.

Data set [1] addresses DPP4 (dipeptidyl peptidase 4) (Homo sapiens, UniProt P27487). Kind of data set: Metabolic stability in human plasma assessed as half life of DPP4-mediated compound degradation. It counts as ADME.
For data set [2], the target named is Dipeptidyl peptidase 4 (Homo sapiens, UniProt P27487). Briefly: Competitive inhibition of human recombinant DPP4 using AP-pNA as substrate preincubated for 30 mins followed by substrate addition measured after 30 mins by spectrophotometric analysis.
For data set [3], the target named is DPP4 (dipeptidyl peptidase 4) (Rattus norvegicus, UniProt P14740). Kind of data set: Metabolic stability in rat serum assessed as half life of DPP4-mediated compound degradation. It is filed as ADME, cell-free.
For a further data set, the target named is Trypsin (Sus scrofa, UniProt P00761). Briefly: Stability of the compound assessed as porcine pancreatic trypsin-mediated compound degradation at 0.1 mM after 10 secs by reverse-phase HPLC/MS analysis. It is filed as ADME. The settings on record: pig, isolated protein, 10 s, 100 µM. In a few lines:
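Peptide (0.1 mM) incubated at 37 °C with 100 nM purified porcine pancreatic trypsin in 50 mM Tris-HCl, 20 mM CaCl₂, pH 8.0. Timed samples were acid-quenched with 10% (v/v) 0.1 M HCl, then analysed by reverse-phase HPLC-MS. Mean ± range of two independent experiments.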

Data set [4] has as its target Chymotrypsinogen A (Bos taurus) (UniProt P00766). Kind of data set: Stability of the compound assessed as bovine pancreatic chymotrypsin-mediated compound degradation at 0.1 mM after 10 secs by reverse-phase HPLC/MS analysis. The settings on record: cow, isolated protein, 10 s, 100 µM.
Data set [5] addresses Dipeptidyl peptidase 4 (Sus scrofa, UniProt P22411). Briefly: Stability of the compound assessed as porcine DPP4-mediated compound degradation at 0.1 mM measured over 30 mins by reverse-phase HPLC/MS analysis. It counts as ADME. As to conditions: pig, 0.5 h, 100 µM. In a few lines: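 Peptide (0.1 mM) incubated at 37 °C with DPP IV purified from porcine kidney (10 mU/mL) in 50 mM HEPES, 0.14 M NaCl, pH 8.0. Samples taken at set times and quenched with 10% (v/v) 0.1 M HCl. Intact peptide quantified by reverse-phase HPLC-MS and expressed as percent of the time-0 amount.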

Chain of Dipeptidyl peptidase 4 (Sus scrofa, UniProt P22411) (P22411 whole entry): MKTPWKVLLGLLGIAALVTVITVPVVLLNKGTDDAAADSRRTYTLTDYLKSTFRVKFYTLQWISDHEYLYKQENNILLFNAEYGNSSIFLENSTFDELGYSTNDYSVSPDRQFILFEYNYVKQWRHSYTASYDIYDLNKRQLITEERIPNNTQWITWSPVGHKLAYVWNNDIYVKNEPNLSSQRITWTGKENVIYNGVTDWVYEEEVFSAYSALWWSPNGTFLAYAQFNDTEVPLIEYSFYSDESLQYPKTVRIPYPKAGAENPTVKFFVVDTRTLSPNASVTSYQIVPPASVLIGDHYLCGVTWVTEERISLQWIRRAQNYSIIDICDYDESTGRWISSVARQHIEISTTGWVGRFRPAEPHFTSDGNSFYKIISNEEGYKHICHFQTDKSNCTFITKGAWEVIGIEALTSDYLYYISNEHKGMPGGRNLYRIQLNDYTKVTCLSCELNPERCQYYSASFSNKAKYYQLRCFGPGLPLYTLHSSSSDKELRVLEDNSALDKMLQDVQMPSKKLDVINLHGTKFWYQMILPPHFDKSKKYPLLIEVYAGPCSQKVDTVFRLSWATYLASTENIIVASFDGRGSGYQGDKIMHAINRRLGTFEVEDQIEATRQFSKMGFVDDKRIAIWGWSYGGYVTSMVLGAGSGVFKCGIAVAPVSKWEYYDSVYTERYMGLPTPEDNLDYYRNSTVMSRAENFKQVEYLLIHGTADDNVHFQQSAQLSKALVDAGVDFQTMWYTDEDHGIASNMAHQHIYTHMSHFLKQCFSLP
Chain of Trypsin (P00761 whole entry): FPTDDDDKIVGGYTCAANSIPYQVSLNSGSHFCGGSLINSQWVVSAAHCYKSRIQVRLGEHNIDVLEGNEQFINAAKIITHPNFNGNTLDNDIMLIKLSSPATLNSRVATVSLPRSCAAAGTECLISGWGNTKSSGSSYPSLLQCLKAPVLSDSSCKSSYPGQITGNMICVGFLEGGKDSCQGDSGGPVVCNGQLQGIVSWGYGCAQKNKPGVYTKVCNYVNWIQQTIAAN
Chain of Dipeptidyl peptidase 4 (Homo sapiens, UniProt P27487) (P27487 whole entry): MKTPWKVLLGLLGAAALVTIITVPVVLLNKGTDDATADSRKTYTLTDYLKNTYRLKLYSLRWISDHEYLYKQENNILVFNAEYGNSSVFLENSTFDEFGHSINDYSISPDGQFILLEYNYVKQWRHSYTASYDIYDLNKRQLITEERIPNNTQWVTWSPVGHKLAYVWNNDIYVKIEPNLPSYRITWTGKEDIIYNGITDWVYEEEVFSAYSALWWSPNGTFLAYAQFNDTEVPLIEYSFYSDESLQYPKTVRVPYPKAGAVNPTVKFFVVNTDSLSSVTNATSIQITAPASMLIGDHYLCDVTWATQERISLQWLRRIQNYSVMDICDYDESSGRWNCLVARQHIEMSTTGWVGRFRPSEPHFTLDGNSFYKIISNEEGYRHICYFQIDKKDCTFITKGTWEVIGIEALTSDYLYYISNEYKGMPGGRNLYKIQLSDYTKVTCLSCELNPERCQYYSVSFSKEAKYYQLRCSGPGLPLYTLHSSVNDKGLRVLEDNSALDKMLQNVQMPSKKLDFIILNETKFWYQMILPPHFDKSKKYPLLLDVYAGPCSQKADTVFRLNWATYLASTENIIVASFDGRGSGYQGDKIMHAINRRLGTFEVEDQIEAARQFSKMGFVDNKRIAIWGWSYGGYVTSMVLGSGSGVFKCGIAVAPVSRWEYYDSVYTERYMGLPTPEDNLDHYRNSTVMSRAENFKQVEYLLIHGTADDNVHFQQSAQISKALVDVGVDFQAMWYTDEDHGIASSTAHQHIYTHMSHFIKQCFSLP
Chain of DPP4 (dipeptidyl peptidase 4) (Homo sapiens, UniProt P27487) (P27487 whole entry): as above
Chain of DPP4 (dipeptidyl peptidase 4) (Rattus norvegicus, UniProt P14740) (P14740 whole entry): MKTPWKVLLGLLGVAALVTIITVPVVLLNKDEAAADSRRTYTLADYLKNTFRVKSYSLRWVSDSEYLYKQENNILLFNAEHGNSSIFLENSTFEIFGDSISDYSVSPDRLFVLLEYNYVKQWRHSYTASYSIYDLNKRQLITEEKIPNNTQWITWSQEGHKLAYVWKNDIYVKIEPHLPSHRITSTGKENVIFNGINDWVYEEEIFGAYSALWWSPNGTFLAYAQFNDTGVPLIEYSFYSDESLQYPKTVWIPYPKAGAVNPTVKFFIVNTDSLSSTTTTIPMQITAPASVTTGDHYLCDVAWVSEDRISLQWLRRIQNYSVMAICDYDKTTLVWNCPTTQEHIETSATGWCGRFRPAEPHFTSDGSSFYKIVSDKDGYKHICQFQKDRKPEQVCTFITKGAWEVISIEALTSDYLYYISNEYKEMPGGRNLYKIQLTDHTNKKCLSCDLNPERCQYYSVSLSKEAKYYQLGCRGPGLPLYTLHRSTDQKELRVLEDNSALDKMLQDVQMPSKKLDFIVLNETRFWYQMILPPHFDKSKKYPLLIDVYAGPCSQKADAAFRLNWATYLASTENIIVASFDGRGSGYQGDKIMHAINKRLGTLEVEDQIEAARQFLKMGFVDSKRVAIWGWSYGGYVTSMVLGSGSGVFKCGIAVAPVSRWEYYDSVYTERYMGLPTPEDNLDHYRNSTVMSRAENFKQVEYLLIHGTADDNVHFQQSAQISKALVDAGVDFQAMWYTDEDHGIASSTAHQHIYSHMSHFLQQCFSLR

As for `CC[C@H](C)[C@H](NC(=O)[C@H](CCCNC(=N)N)NC(=O)[C@H](CC(=O)O)NC(=O)[C@H](CCSC)NC(=O)[C@H](CCCCN)NC(=O)[C@H](CCCNC(=N)N)NC(=O)CNC(=O)[C@H](Cc1ccccc1)NC(=O)[C@H](CS)NC(=O)CNC(=O)[C@H](CO)NC(=O)CNC(=O)[C@H](CCC(N)=O)NC(=O)[C@@H](NC(=O)[C@H](CCSC)NC(=O)[C@H](CCCCN)NC(=O)[C@@H]1CCCN1C(=O)[C@@H](N)CO)C(C)C)C(=O)N[C@@H](CO)C(=O)N[C@@H](CO)C(=O)N[C@@H](CO)C(=O)N[C@@H](CO)C(=O)NCC(=O)N[C@@H](CC(C)C)C(=O)NCC(=O)N[C@@H](CS)C(=O)N[C@@H](CCCCN)C(=O)N[C@H](C(=O)N[C@@H](CC(C)C)C(=O)N[C@@H](CCCNC(=N)N)C(=O)N[C@@H](CCCNC(=N)N)C(=O)N[C@@H](Cc1cnc[nH]1)C(N)=O)C(C)C`, in data set [1], the half-life was 15 min.
For the compound `CC(C)[C@H](N)C(=O)N1CCC[C@H]1C(=O)N[C@@H](CC(=O)O)C(=O)N1CCC[C@H]1C(=O)N[C@@H](CCCNC(=N)N)C(N)=O` (H-VPDPR-NH2), the Ki at Dipeptidyl peptidase 4 [2] is 142 µM. In addition, the half-life in data set [3] is 5 min.
For the compound `CC[C@H](C)[C@H](NC(=O)[C@H](Cc1ccccc1)NC(=O)[C@H](CCC(=O)O)NC(=O)[C@H](CCCCN)NC(=O)[C@H](C)NC(=O)[C@H](C)NC(=O)[C@H](CCC(N)=O)NC(=O)CNC(=O)[C@H](CCC(=O)O)NC(=O)[C@H](CC(C)C)NC(=O)[C@H](Cc1ccc(O)cc1)NC(=O)[C@H](CO)NC(=O)[C@H](CO)NC(=O)[C@@H](NC(=O)[C@H](CC(=O)O)NC(=O)[C@H](CO)NC(=O)[C@@H](NC(=O)[C@H](Cc1ccccc1)NC(=O)[C@@H](NC(=O)CNC(=O)[C@H](CCC(=O)O)NC(=O)[C@H](C)NC(=O)[C@@H](N)Cc1c[nH]cn1)[C@@H](C)O)[C@@H](C)O)C(C)C)C(=O)N[C@@H](C)C(=O)N[C@@H](Cc1c[nH]c2ccccc12)C(=O)N[C@@H](CC(C)C)C(=O)N[C@H](C(=O)N[C@@H](CCCCN)C(=O)NCC(=O)N[C@@H](CCCNC(=N)N)C(N)=O)C(C)C`, the Stability entry at Trypsin is “Unstable”; in data set [4] it was “Unstable”; on Dipeptidyl peptidase 4 [5] it was “Stable”.
